# Test results as given in PubChem BioAssay AID651647 (Sanford-Burnham Center for Chemical Genomics, 2012).
# Among all 360,000 compounds or so, about 220 (0.061%) were called active. The full list was thinned out, with actives kept by preference. A number with no mark means an inactive call.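 Rule for the calls: active = GFP/RFP ratio change of at least 30% with cell ATP level not reduced by more than half and red fluorescence within 50% of control; inactive = the rest, inconclusive results apart.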
# Molecular target: Matrix metalloproteinase-14 (Homo sapiens) (UniProt P50281)
# Assay: blockers of MT1-MMP proenzyme processing, primary screen, HT1080 RFP-PRO-GFP cells, GFP/RFP fluorescence (AID 651647)
# Settings: overnight, at 20 µM, active compounds read high, percent of plate control window, DMSO zero
# Outline: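 Read-out: GFP/RFP fluorescence ratio; Test system: RFP-PRO-GFP reporter HT1080 cells; Compound dosing: single-point 20 µM compound, 1% DMSO; Times: overnight compound exposure at 37 °C.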
row,SMILES,GFP/RFP ratio change
1,O=C(Nc1ccc(N2CCOCC2)nc1)c1c(F)cccc1F,-1.38%
2,CC(C)(C)Cc1c(C2CCCCC2)nc2ccc(Br)cn12,-6.01%
3,COC(=O)CN1C(=O)[C@H]2[C@@H](/C=C/c3ccccc3)N3C(=O)CN(Cc4ccccc4)C(=O)[C@@]3(Cc3ccccc3)[C@H]2C1=O,2.05%
4,N/C(=N\OS(=O)(=O)c1cccc([N+](=O)[O-])c1)c1ccncc1,1.12%
5,O=C(Cn1c(-c2cscn2)nc2ccccc21)Nc1ccc(Cl)cc1,0.072%
6,COc1ccc(CC(NC(C)=O)C(=O)N2CCN(C(=O)Nc3cccc(Cl)c3)CC2)cc1OC (centres undefined),-3.43%
7,CN=C1C=C/C(=N/N=c2\ccn(O)cc2C)C=C1C,61% (active)
8,CNC(=O)c1[nH]cnc1C(=O)N[C@@H](CC(C)C)C(=O)OCc1ccccc1,3.79%
9,O=C(c1cccc(S(=O)(=O)N2CCCCCC2)c1)N1CCN(Cc2ccccc2)CC1,-4.24%
10,Cc1ccccc1C(=O)O,-0.112%
11,Cc1ccc(C(=O)OCC(=O)Nc2ccc(Cl)cn2)cc1S(=O)(=O)N1CCOCC1,2.27%
12,COc1cc(NC(=O)CCS(=O)(=O)c2ccc3c(c2)oc(=O)n3C)cc(OC)c1,0.489%
13,CCC1(C)N(O)C(C)(C)C(c2ccc(OC)cc2)=[N+]1[O-] (centres undefined),5.6%
14,COc1ccc(CCN2CC(C(=O)NCCN3CCNC3=O)CCC2=O)cc1 (centres undefined),0.0278%
15,CCN(CC)C(=O)N1CCN(C(=O)c2ccc(C)cn2)CC1,4.93%
16,COc1ccc(C(C)C)cc1-c1ccc2nncn2c1,3.27%
17,O=C(Cc1ccccn1)c1ccc(O)cc1O,-2.78%
18,CN1CC(c2ccccc2)C2(COc3ccccc3C2=O)C12C(=O)Nc1ccccc12 (centres undefined),-4.6%
19,CSc1cccc(NC(=O)C2CCCN2S(=O)(=O)c2ccc3c(c2)CCC(=O)N3)c1 (centres undefined),-0.538%
20,O=C(c1cc(Cl)cc(Cl)c1)N1CCC(=O)N(C(COCc2ccccc2)Cc2ccccc2)CC1 (centres undefined),-5.95%
21,CC[N+]1(CC)CC2=Cc3ccccc3CC2C1 (centres undefined),0.892%
22,CN(C)c1ccc(C=NCCc2ccc(S(N)(=O)=O)cc2)cc1,3.81%

row,SMILES,GFP/RFP ratio change
1,COc1cc(C2C(N3C(=O)c4ccccc4C3=O)C(=O)N2c2ccc(C)c(C)c2)cc(OC)c1OC (centres undefined),4.49%
2,COC(=O)c1ccccc1Oc1c(F)c(F)nc(N2CCOCC2)c1F,2.7%
3,O=C(COC(=O)c1ccc(NS(=O)(=O)c2cccs2)cc1O)Nc1ccc(F)cc1,4.53%
4,CCc1nonc1NC(=O)c1oc2ccc(Cl)cc2c1C,3.45%
5,CCCc1c(C(=O)N/N=C(\C)CCc2ccc(OC)cc2)nnn1-c1nonc1N,0.35%
6,O=C(c1ccco1)N1CCN(C(=O)C2CC(c3ccc(F)cc3)=NO2)CC1 (centres undefined),1.83%
7,O=C(C1CCN(S(=O)(=O)Cc2ccccc2)CC1)N1CCCc2ccccc21,-2.92%
8,Nc1ccc(Nc2ccccc2)cc1,44% (active)
9,Cc1ccc(-c2nc(CSCC(=O)NC3CCN(Cc4ccccc4)CC3)c(C)o2)cc1,1.7%
10,COC1=C/C(=C/c2c(N)n3nc(CC(=O)N4CCOCC4)sc3nc2=O)C=CC1=O,-33.2%
11,CN(C)S(=O)(=O)c1cccc(NC(=O)COc2ccc3ccccc3c2)c1,3.9%
12,O=S(=O)(/C=C/c1ccccc1)NCCc1ccccn1,2.57%
13,COc1ccc(-c2cc(NC(C)=O)c3ncc(-c4cc(OC)c(OC)c(OC)c4)n3c2)cn1,-4.94%
14,CCc1ccc(NC(=O)N[C@H](C(=O)O)C(C)CC)cc1 (some centres undefined),2.36%
15,CC(=O)c1cccc(-c2cnc3c(NC=O)cc(-c4ccc(N5CCN(C)CC5)cc4)cn23)c1,-9.51%
16,CCOC(=O)/C(N=Nc1cc(C(=O)O)cc(C(=O)O)c1)=C(\O)CCl,-3.33%
17,O=C(COC(=O)COc1ccccc1F)Nc1cccc(S(=O)(=O)N2CCCCC2)c1,4.15%
18,Cc1cc(C)cc(Oc2nc3c(C)cccn3c(=O)c2/C=C(\C#N)C(=O)NC2CCS(=O)(=O)C2)c1 (centres undefined),-5.71%
19,O=c1cnnc(Nc2ccccc2)[nH]1,7.04%
20,CCN(CC(=O)Nc1ccc(NC(C)=O)cc1)C(=O)C1CC(=O)N(c2ccc3c(c2)OCCO3)C1 (centres undefined),1.76%
21,CN(C(=O)c1cccc(NC(=O)C2CCN(C(=O)OC(C)(C)C)CC2)c1)C1CCC1,6.42%
22,NS(=O)(=O)c1ccc(N2C(=O)C3C4CC(C(Br)C4Br)C3C2=O)cc1 (centres undefined),-0.391%
